Molecules are shown by their SMILES.

Consider 46 compounds from ChEMBL document CHEMBL1124233, “Clofazimine analogues active against a clofazimine-resistant organism” (J Med Chem, 1988).

Type in all cases: functional, organism-based
Experiment [1] concerns Mycolicibacterium smegmatis. Kind of experiment: 100% inhibition of growth of clofazimine resistant Mycobacterium smegmatis 607 strain in vitro. Put shortly: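 Strain: 20× step-up clofazimine-resistant mutant of M. smegmatis ATCC607. 10^5 viable cells inoculated into modified Kirchner's medium with 0.5% Tween 80. Drugs were added in DMSO (2% final in all tubes). Roller tubes were incubated at 37 °C for 72 h. Growth was read as optical transmission in a spectrophotometer.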

For experiment [2], the system named is Mycolicibacterium smegmatis. Kind of experiment: Concentration for 100% inhibition of growth of dapsone sensitive Mycobacterium smegmatis 607 strain in vitro. The method in brief: (§1)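 M. smegmatis ATCC607-derived strains (one of three used, including a dapsone-sensitive one) were grown in modified Kirchner's medium with 0.5% Tween 80, inoculated with 10^5 viable cells. Drugs were added in DMSO (2% final). Roller tubes were incubated at 37 °C for 72 h. Growth was read as spectrophotometric transmission.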

Experiment [3] concerns Mycolicibacterium smegmatis. In words: 100% inhibition of growth of rifampicin resistant Mycobacterium smegmatis 607 strain in vitro. Put shortly:
as §1

In the case of `OCCNCC/N=c1\cc2n(-c3ccc(Cl)cc3)c3ccccc3nc-2cc1Nc1ccc(Cl)cc1`, the Concentration worked out at 20 µg/mL in experiment [1], 8 µg/mL in experiment [2] and 8 µg/mL in experiment [3].

Turning to `NCCCC/N=c1\cc2n(-c3ccc(Cl)cc3)c3ccccc3nc-2cc1Nc1ccc(Cl)cc1`, the Concentration worked out at 0.5 µg/mL in experiment [1], 0.2 µg/mL in experiment [2] and 0.3 µg/mL in experiment [3].

`CC(C/N=c1\cc2n(-c3ccc(Cl)cc3)c3ccccc3nc-2cc1Nc1ccc(Cl)cc1)N(C)C` (stereo not drawn): the Concentration in experiment [1] amounted to 16 µg/mL; in experiment [2], 1.2 µg/mL; in experiment [3], 6 µg/mL.

`CCOc1ccc(Nc2cc3nc4ccccc4n(-c4ccc(OCC)cc4)c-3c/c2=N\CC(C)C)cc1`: the Concentration in experiment [1] worked out at 100 µg/mL; in experiment [2] it was 4 µg/mL; in experiment [3], 4 µg/mL.

Consider `CCN(CC)CC/N=c1\cc2n(-c3ccccc3)c3ccc(Cl)cc3nc-2cc1Nc1ccccc1`, for which the figures for the Concentration in experiment [1], in experiment [2] and in experiment [3] were 30 µg/mL, 1 µg/mL and 2 µg/mL, respectively.

`Clc1ccc(Nc2cc3nc4ccccc4n(-c4ccc(Cl)cc4)c-3c/c2=N\CCN2CCOCC2)cc1`: the Concentration amounted to 20 µg/mL in experiment [1], 1 µg/mL in experiment [2] and 1 µg/mL in experiment [3].

For `CC(C)/N=c1\cc2n(-c3ccccc3)c3ccccc3nc-2cc1Nc1ccccc1`, the Concentration amounted to 100 µg/mL in experiment [1], 2 µg/mL in experiment [2] and 3 µg/mL in experiment [3].

Regarding `c1ccc(Nc2cc3nc4ccccc4n(-c4ccccc4)c-3c/c2=N\CCCN2CCOCC2)cc1`, the results for the Concentration in experiment [1], in experiment [2] and in experiment [3] were 6 µg/mL, 1 µg/mL and 0.8 µg/mL, respectively.

As for `CC(C)C/N=c1\cc2n(-c3ccccc3)c3ccc(Cl)cc3nc-2cc1Nc1ccccc1`, the Concentration came out at 100 µg/mL in experiment [1], 2 µg/mL in experiment [2] and 3 µg/mL in experiment [3].

For the compound `CCC/N=c1\cc2n(-c3ccc(Cl)cc3)c3ccccc3nc-2cc1Nc1ccc(Cl)cc1`, the Concentration in experiment [1] stood at 100 µg/mL; in experiment [2] it was 3 µg/mL; in experiment [3], 3 µg/mL.

For `CC(C)CC/N=c1\cc2n(-c3ccccc3)c3ccc(Cl)cc3nc-2cc1Nc1ccccc1`, the Concentration was 100 µg/mL in experiment [1], 3 µg/mL in experiment [2] and 3 µg/mL in experiment [3].

On to `Clc1ccc(Nc2cc3nc4ccccc4n(-c4ccc(Cl)cc4)c-3c/c2=N\CCN2CCCC2)cc1`, for which the Concentration stood at 10 µg/mL in experiment [1], 0.5 µg/mL in experiment [2] and 0.5 µg/mL in experiment [3].

Consider `Clc1ccc(Nc2cc3nc4ccccc4n(-c4ccc(Cl)cc4)c-3c/c2=N\CCCNC2CCCCC2)cc1`, for which the Concentration in experiment [1] stood at 1 µg/mL; in experiment [2], 0.2 µg/mL; in experiment [3] it was 0.2 µg/mL.

On to `CC/N=c1\cc2n(-c3ccccc3)c3ccccc3nc-2cc1Nc1ccccc1`, for which the Concentration came to 20 µg/mL in experiment [1], 3 µg/mL in experiment [2] and 3 µg/mL in experiment [3].

Consider `CCCNCCC/N=c1\cc2n(-c3ccc(Cl)cc3)c3ccccc3nc-2cc1Nc1ccc(Cl)cc1`, for which the Concentration in experiment [1] was 2 µg/mL; in experiment [2] it was 0.2 µg/mL; in experiment [3], 0.2 µg/mL.

For the compound `NCCCCC/N=c1\cc2n(-c3ccc(Cl)cc3)c3ccccc3nc-2cc1Nc1ccc(Cl)cc1`, the Concentration in experiment [1] came to 0.5 µg/mL; in experiment [2], 0.2 µg/mL; in experiment [3], 0.3 µg/mL.

Regarding `OCCC/N=c1\cc2n(-c3ccc(Cl)cc3)c3ccccc3nc-2cc1Nc1ccc(Cl)cc1`, the figures for the Concentration in experiment [1], in experiment [2] and in experiment [3] were 10 µg/mL, 2 µg/mL and 2 µg/mL, respectively.

As for `N=c1cc2n(-c3ccc(Cl)cc3)c3ccccc3nc-2cc1Nc1ccc(Cl)cc1`, the Concentration in experiment [1] is 40 µg/mL; in experiment [2], 3 µg/mL; in experiment [3] it was 3 µg/mL.

As for `Clc1ccc(Nc2cc3nc4ccccc4n(-c4ccc(Cl)cc4)c-3c/c2=N\CCCN2CCCCC2)cc1`, the Concentration came out at 2 µg/mL in experiment [1], 0.2 µg/mL in experiment [2] and 0.3 µg/mL in experiment [3].

As for `Cc1ccc(Nc2cc3nc4ccccc4n(-c4ccc(C)cc4)c-3c/c2=N\CCO)cc1`, the results for the Concentration in experiment [1], in experiment [2] and in experiment [3] were 12 µg/mL, 4 µg/mL and 8 µg/mL, respectively.

In the case of `OCCC/N=c1\cc2n(-c3ccccc3)c3ccccc3nc-2cc1Nc1ccccc1`, the Concentration in experiment [1] is 20 µg/mL; in experiment [2], 4 µg/mL; in experiment [3] it was 8 µg/mL.

With `c1ccc(Nc2cc3nc4ccccc4n(-c4ccccc4)c-3c/c2=N\CCN2CCCC2)cc1`, the Concentration in experiment [1] came to 2 µg/mL; in experiment [2], 0.4 µg/mL; in experiment [3], 0.4 µg/mL.

As for `Clc1ccc(Nc2cc3nc4ccccc4n(-c4ccc(Cl)cc4)c-3c/c2=N\CC2CCCCC2)cc1`, the values for the Concentration in experiment [1], in experiment [2] and in experiment [3] were 100 µg/mL, 3 µg/mL and 3 µg/mL, respectively.

For the compound `OC1CCC(/N=c2\cc3n(-c4ccc(Cl)cc4)c4ccccc4nc-3cc2Nc2ccc(Cl)cc2)CC1` (stereo not drawn), the Concentration in experiment [1] amounted to 30 µg/mL; in experiment [2], 2 µg/mL; in experiment [3] it was 4 µg/mL.

As to `c1ccc(Nc2cc3nc4ccccc4n(-c4ccccc4)c-3c/c2=N\C2CCCCC2)cc1`, the Concentration in experiment [1] was determined as 10 µg/mL; in experiment [2] it was 3 µg/mL; in experiment [3], 2 µg/mL.

For the compound `Clc1ccc(Nc2cc3nc4ccccc4n(-c4ccc(Cl)cc4)c-3c/c2=N\CCN2CCNCC2)cc1`, the figures for the Concentration in experiment [1], in experiment [2] and in experiment [3] were 0.8 µg/mL, 0.2 µg/mL and 0.2 µg/mL, respectively.

In the case of `CC1CCCCN1CCC/N=c1\cc2n(-c3ccc(Cl)cc3)c3ccccc3nc-2cc1Nc1ccc(Cl)cc1` (stereo not drawn), the figures for the Concentration in experiment [1], in experiment [2] and in experiment [3] were 2 µg/mL, 0.2 µg/mL and 0.2 µg/mL, respectively.

Regarding `CCCCN(CCCC)CCC/N=c1\cc2n(-c3ccc(Cl)cc3)c3ccccc3nc-2cc1Nc1ccc(Cl)cc1`, the results for the Concentration in experiment [1], in experiment [2] and in experiment [3] were 12 µg/mL, 0.4 µg/mL and 0.8 µg/mL, respectively.

Turning to `CC(C)/N=c1\cc2n(-c3ccc(Cl)cc3)c3ccccc3nc-2cc1Nc1ccc(Cl)cc1`, the Concentration in experiment [1] was 30 µg/mL; in experiment [2], 1.5 µg/mL; in experiment [3] it was 0.5 µg/mL.

Consider `c1ccc(Nc2cc3nc4ccccc4n(-c4ccccc4)c-3c/c2=N\CC2CCCCC2)cc1`, for which the Concentration came out at 100 µg/mL in experiment [1], 2 µg/mL in experiment [2] and 2 µg/mL in experiment [3].

Consider `Cc1ccc(Nc2cc3nc4ccccc4n(-c4ccc(C)cc4)c-3c/c2=N\C2CCCCC2)cc1`, for which the results for the Concentration in experiment [1], in experiment [2] and in experiment [3] were 100 µg/mL, 8 µg/mL and 8 µg/mL, respectively.

`c1ccc(Nc2cc3nc4ccccc4n(-c4ccccc4)c-3c/c2=N\CCCNC2CCCCC2)cc1`: the Concentration in experiment [1] came to 0.6 µg/mL; in experiment [2], 0.2 µg/mL; in experiment [3], 0.2 µg/mL.

In the case of `Cc1ccc(Nc2cc3nc4ccccc4n(-c4ccc(C)cc4)c-3c/c2=N\CC2CCNCC2)cc1`, the Concentration came to 0.4 µg/mL in experiment [1], 0.2 µg/mL in experiment [2] and 0.3 µg/mL in experiment [3].

With `c1ccc(Nc2cc3nc4ccccc4n(-c4ccccc4)c-3c/c2=N\CCN2CCOCC2)cc1`, the values for the Concentration in experiment [1], in experiment [2] and in experiment [3] were 10 µg/mL, 2 µg/mL and 2 µg/mL, respectively.

Take `CCN1CCCC1C/N=c1\cc2n(-c3ccccc3)c3ccccc3nc-2cc1Nc1ccccc1` (stereo not drawn): the Concentration in experiment [1] came out at 6 µg/mL; in experiment [2] it was 0.5 µg/mL; in experiment [3], 0.4 µg/mL.

As to `COC(C/N=c1\cc2n(-c3ccccc3)c3ccccc3nc-2cc1Nc1ccccc1)OC`, the results for the Concentration in experiment [1], in experiment [2] and in experiment [3] were 100 µg/mL, 4 µg/mL and 4 µg/mL, respectively.

As for `CC(C)NCCC/N=c1\cc2n(-c3ccc(Cl)cc3)c3ccccc3nc-2cc1Nc1ccc(Cl)cc1`, the Concentration was found to be 2 µg/mL in experiment [1], 0.3 µg/mL in experiment [2] and 0.2 µg/mL in experiment [3].

`c1ccc(Nc2cc3nc4ccccc4n(-c4ccccc4)c-3c/c2=N\CC2CCNCC2)cc1`: the Concentration in experiment [1] worked out at 0.6 µg/mL; in experiment [2], 0.3 µg/mL; in experiment [3], 0.3 µg/mL.

For the compound `CC/N=c1\cc2n(-c3ccc(Cl)cc3)c3ccccc3nc-2cc1Nc1ccc(Cl)cc1`, the Concentration in experiment [1] worked out at 100 µg/mL; in experiment [2], 2 µg/mL; in experiment [3], 2 µg/mL.

Take `CNCCC/N=c1\cc2n(-c3ccc(Cl)cc3)c3ccccc3nc-2cc1Nc1ccc(Cl)cc1`: the Concentration in experiment [1] amounted to 0.6 µg/mL; in experiment [2], 0.2 µg/mL; in experiment [3], 0.3 µg/mL.

Take `CN1CCN(CCC/N=c2\cc3n(-c4ccccc4)c4ccccc4nc-3cc2Nc2ccccc2)CC1`: the Concentration was found to be 1 µg/mL in experiment [1], 0.5 µg/mL in experiment [2] and 0.5 µg/mL in experiment [3].

`OCC/N=c1\cc2n(-c3ccc(Cl)cc3)c3ccccc3nc-2cc1Nc1ccc(Cl)cc1`: the Concentration in experiment [1] came out at 20 µg/mL; in experiment [2], 2 µg/mL; in experiment [3], 2 µg/mL.

As to `Clc1ccc(Nc2cc3nc4ccccc4n(-c4ccc(Cl)cc4)c-3c/c2=N\CCCN2CCCC2)cc1`, the results for the Concentration in experiment [1], in experiment [2] and in experiment [3] were 0.8 µg/mL, 0.3 µg/mL and 0.3 µg/mL, respectively.

Regarding `N=c1cc2n(-c3ccccc3)c3ccccc3nc-2cc1Nc1ccccc1`, the values for the Concentration in experiment [1], in experiment [2] and in experiment [3] were 12 µg/mL, 3 µg/mL and 8 µg/mL, respectively.

As to `CCOc1ccc(Nc2cc3nc4ccccc4n(-c4ccc(OCC)cc4)c-3c/c2=N\CCN(CC)CC)cc1`, the Concentration is 5 µg/mL in experiment [1], 1 µg/mL in experiment [2] and 1 µg/mL in experiment [3].

As to `OCC/N=c1\cc2n(-c3ccccc3)c3ccc(Cl)cc3nc-2cc1Nc1ccccc1`, the Concentration in experiment [1] was determined as 100 µg/mL; in experiment [2], 2 µg/mL; in experiment [3], 4 µg/mL.
